Reference: ChEMBL document CHEMBL1124707, “N-phenyl-N'-pyridinylureas as anticonvulsant agents” (1990)

Assays:
Mus musculus [1] = species on record: Mus musculus; format: functional
Mus musculus [2] = species on record: Mus musculus; assay: animal or person; format: functional; conditions: 0.5 h, read-out: MED
Rattus norvegicus [3] = assay: The compound was tested for Ataxia(ATAX) by the inverted screen test, after oral administration in rat at 240 min; conditions: 4 h
Mus musculus [4] = assay: The compound was tested for Ataxia(ATAX) by the inverted screen test, after intraperitoneal administration at 120 min in mice; format: functional; conditions: ip, 2 h
Mus musculus [5] = species on record: Mus musculus; assay: Protective activity was determined against Maximal Electroshock seizures(MES) in mouse at 30 min; format: functional; conditions: 0.5 h
Summary of the method: (§1)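 Male Swiss-Webster mice (25–32 g, fed) were dosed orally, with the compound in water or in a 0.2% (hydroxymethyl)cellulose suspension and doses calculated as free base. Absence of tonic hind-limb extension counted as protection. Ten mice per dose were used, giving an ED50 with 95% confidence interval.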

Mus musculus [6] = assay: The compound was tested for Ataxia(ATAX) by the inverted screen test, after oral administration in mouse at 60 min; format: functional; conditions: 1 h
Summary of the method: (§2)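 Mice were dosed orally, with doses calculated as free base. They were placed on an inverted square of wire mesh, and falling off was scored as impairment. Ten mice per dose were tested at the stated time, giving an ED50 with 95% confidence interval.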

Mus musculus [7] = species on record: Mus musculus; assay: The compound was tested for protective activity against Maximal Electroshock seizures(MES) at 60 min in mice; format: functional; conditions: 1 h
Rattus norvegicus [8] = species on record: Rattus norvegicus; assay: Protective activity was determined against Maximal Electroshock seizures(MES) in rat at 60 min; format: functional; conditions: 1 h
Summary of the method: (§3)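 Rats were dosed orally and tested against maximal electroshock, with the test time after dosing given per line. Doses were calculated as free base. ED50 is reported with 95% confidence interval.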

Rattus norvegicus [9] = species on record: Rattus norvegicus; assay: Protective activity was determined against Maximal Electroshock seizures(MES) in rat at 30 min; format: functional; conditions: 0.5 h
Summary of the method: as §3

Mus musculus [10] = assay: The compound was tested for Ataxia(ATAX) by the inverted screen test, after oral administration in mouse at 120 min; format: functional; conditions: 2 h
Summary of the method: as §2

Mus musculus [11] = species on record: Mus musculus; assay: Protective activity was determined against Maximal Electroshock seizures(MES) in mouse at 120 min; format: functional; conditions: 2 h
Summary of the method: as §1

Mus musculus [12] = assay: The compound was tested for Ataxia(ATAX) by the inverted screen test after (ip) administration at 120 min; format: functional; conditions: 2 h
Mus musculus [13] = species on record: Mus musculus; assay: Protective activity against Maximal Electroshock seizures(MES) in mice was determined at 90 min; format: functional; conditions: 1.5 h
Mus musculus [14] = assay: The compound was tested for Ataxia(ATAX) by the inverted screen test, after intraperitoneal administration at 120 min; format: functional; conditions: ip, 2 h
Mus musculus [15] = species on record: Mus musculus; assay: Protective activity against Maximal Electroshock seizures(MES) at 60 min was determined; format: functional; conditions: 1 h

| Structure (SMILES) | MAD (Mus musculus [1]) | minimal effective dose (Mus musculus [2]) | further results |
| --- | --- | --- | --- |
| Cc1c(Cl)cccc1NC(=O)Nc1ccncc1 | >300 mg/kg | > 300 mg/kg |  |
| CC(C)c1ccccc1NC(=O)Nc1ccncc1 | 300 mg/kg | 100 mg/kg |  |
| COc1ccccc1NC(=O)Nc1ccncc1 | >300 mg/kg | 100 mg/kg |  |
| O=C(Nc1ccncc1)Nc1ccccc1C(F)(F)F | 300 mg/kg | 100 mg/kg |  |
| Cc1cccc(Cl)c1NC(=O)Nc1ccncc1 | 300 mg/kg | 30 mg/kg | ED50 (Rattus norvegicus [3]): 408 mg/kg; ED50 (Mus musculus [4]): 251 mg/kg; ED50 (Mus musculus [5]): 14 mg/kg; ED50 (Mus musculus [6]): 210 mg/kg; ED50 (Mus musculus [7]): 46 mg/kg; ED50 (Rattus norvegicus [8]): 9.2 mg/kg |
| CN(C)c1ccccc1NC(=O)Nc1ccncc1 | 100 mg/kg | 100 mg/kg |  |
| Cc1cccc(C)c1NC(=O)Nc1cccnc1 | 300 mg/kg | 100 mg/kg |  |
| O=C(Nc1ccncc1)Nc1cccc([N+](=O)[O-])c1 | >300 mg/kg | > 300 mg/kg |  |
| N#Cc1ccccc1NC(=O)Nc1ccncc1 | 100 mg/kg | > 300 mg/kg |  |
| Nc1ccc(NC(=O)Nc2ccncc2)cc1 | 300 mg/kg | > 300 mg/kg |  |
| O=C(Nc1cccnc1)Nc1c(Cl)cccc1Cl | 300 mg/kg | > 300 mg/kg |  |
| Cc1cccc(C)c1NC(=O)N1CCN(C)CC1 | 300 mg/kg | 100 mg/kg |  |
| Cc1cccc(Cl)c1NC(=O)Nc1cccnc1 | 300 mg/kg | 100 mg/kg |  |
| O=C(Nc1ccncc1)Nc1ccc(F)cc1 | 300 mg/kg | 300 mg/kg |  |
| O=C(Nc1ccncc1)Nc1cccc(C(F)(F)F)c1 | >300 mg/kg | > 300 mg/kg |  |
| O=C(Nc1ccncc1)Nc1ccc(I)cc1 | >300 mg/kg | > 300 mg/kg |  |
| Cc1ccc(NC(=O)Nc2ccncc2)cc1 | 100 mg/kg | > 300 mg/kg |  |
| CC(C)c1ccc(NC(=O)Nc2ccncc2)cc1 | >300 mg/kg | > 300 mg/kg |  |
| O=C(Nc1ccncc1)Nc1ccccc1OCc1ccccc1 | 30 mg/kg | > 300 mg/kg |  |

| Structure (SMILES) | MAD (Mus musculus [1]) | minimal effective dose (Mus musculus [2]) | further results |
| --- | --- | --- | --- |
| Cc1cc(NC(=O)Nc2c(C)cccc2Cl)ccn1 | 100 mg/kg | 30 mg/kg |  |
| O=C(Nc1ccncc1)Nc1ccccc1Br | >300 mg/kg | 100 mg/kg |  |
| O=C(Nc1ccncc1)Nc1ccccc1[N+](=O)[O-] | >300 mg/kg | 300 mg/kg |  |
| Cc1ccccc1NC(=O)Nc1ccncc1 | >300 mg/kg | 100 mg/kg |  |
| CC(C)NC(=O)Nc1ccncc1 | 300 mg/kg | 300 mg/kg |  |
| Cc1cccc(Cl)c1NC(N)=O | 300 mg/kg | 100 mg/kg |  |
| Cc1cc(C)c(NC(=O)Nc2ccncc2)c(C)c1 | 300 mg/kg | 30 mg/kg |  |
| CCOC(=O)c1ccccc1NC(=O)Nc1ccncc1 | >300 mg/kg | 300 mg/kg |  |
| O=C(Nc1ccncc1)Nc1ccccc1C(=O)O | >300 mg/kg | > 300 mg/kg |  |
| Cc1ccc(NC(=O)Nc2ccncc2)c(C)c1 | >300 mg/kg | > 300 mg/kg |  |
| O=C(Nc1ccccc1)Nc1ccncc1 | 300 mg/kg | 100 mg/kg |  |
| Cc1cccc(Cl)c1NC(=O)Nc1c(C)cccc1Cl | >300 mg/kg | > 300 mg/kg |  |
| Cc1cccc(NC(=O)Nc2ccncc2)c1 | >300 mg/kg | > 300 mg/kg |  |
| O=C(Nc1ccncc1)Nc1ccc([N+](=O)[O-])cc1 | >300 mg/kg | > 300 mg/kg |  |
| O=C1NC(=O)C(c2ccccc2)(c2ccccc2)N1 [PHENYTOIN] |  |  | ED50 (Rattus norvegicus [3]): > 300 mg/kg; ED50 (Rattus norvegicus [9]): 30 mg/kg; ED50 (Mus musculus [10]): 78 mg/kg; ED50 (Mus musculus [11]): 8.3 mg/kg |
| CCc1cccc(CC)c1NC(=O)Nc1ccncc1 | 100 mg/kg | 30 mg/kg |  |
| Cc1cccc(Cl)c1NC(=O)Nc1ccccn1 | >300 mg/kg | 100 mg/kg |  |
| Cc1cc(C)c(NC(=O)Nc2ccncc2)c(Cl)c1 | >300 mg/kg | 100 mg/kg |  |
| CC(=O)c1ccc(NC(=O)Nc2ccncc2)cc1 | >300 mg/kg | > 300 mg/kg |  |

| Structure (SMILES) | MAD (Mus musculus [1]) | minimal effective dose (Mus musculus [2]) | further results |
| --- | --- | --- | --- |
| O=C(Nc1ccccn1)Nc1c(Cl)cccc1Cl | 100 mg/kg | > 300 mg/kg |  |
| CC(C)c1cccc(C(C)C)c1NC(=O)Nc1ccncc1 | >300 mg/kg | > 300 mg/kg |  |
| O=C(Nc1ccncc1)Nc1c(Cl)cccc1CO | 300 mg/kg | > 300 mg/kg |  |
| Cc1cccc(C)c1NC(=O)Nc1ccncc1 | 100 mg/kg | 30 mg/kg | ED50 (Mus musculus [12]): 138 mg/kg; ED50 (Mus musculus [13]): 21 mg/kg |
| Cc1cccc(C)c1NC(=O)Nc1ccccn1 | >300 mg/kg | 300 mg/kg |  |
| O=C(Nc1ccncc1)Nc1ccc(Cl)cc1Cl | >300 mg/kg | > 300 mg/kg |  |
| COc1cc(C)c(NC(=O)Nc2ccncc2)c(C)c1 | >300 mg/kg | > 300 mg/kg |  |
| O=C(Nc1ccncc1)Nc1ccccc1O | >300 mg/kg | > 300 mg/kg |  |
| O=C(Nc1ccncc1)Nc1ccccc1Cl | >300 mg/kg | 100 mg/kg |  |
| O=C(Nc1ccncc1)Nc1ccccc1F | 100 mg/kg | 100 mg/kg |  |
| Cc1cccc(Cl)c1NC(=O)NCc1ccncc1 | >300 mg/kg | > 300 mg/kg |  |
| O=C(Nc1ccncc1)Nc1c(Cl)cc(Cl)cc1Cl | 300 mg/kg | 300 mg/kg |  |
| O=C(Nc1ccncc1)Nc1ccc(Cl)cc1 | >300 mg/kg | > 300 mg/kg |  |
| Cc1cccc(C)c1NC(=O)Nc1ccc([N+](=O)[O-])cc1 | >300 mg/kg | > 300 mg/kg |  |
| O=C(Nc1ccncc1)Nc1c(Cl)cccc1C(F)(F)F | 300 mg/kg | 100 mg/kg |  |
| O=C(Nc1ccncc1)Nc1ccc(Oc2ccccc2)cc1 | >300 mg/kg | > 300 mg/kg |  |
| CCOC(=O)c1ccc(NC(=O)Nc2ccncc2)cc1 | >300 mg/kg | > 300 mg/kg |  |
| O=C(Nc1ccncc1)Nc1c(Cl)cccc1Cl | >300 mg/kg | 100 mg/kg | ED50 (Mus musculus [14]): 293 mg/kg; ED50 (Mus musculus [15]): 30 mg/kg |
| Nc1ccccc1NC(=O)Nc1ccncc1 | >300 mg/kg | > 300 mg/kg |  |
